# Where a SMILES comes first, the peptide text is derived from it.
# How the values were obtained:
# [1] = tested on: subjects with major depressive disorder; assay: Phase IIa safety; type: in vivo, human
# Procedure, shortened: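 Randomized, double-blind, placebo-controlled, parallel-group trial at 12 US centres (116 adults). Subjects had MDD by SCID and <25% response (ATRQ) to antidepressants in the current episode, followed by a 14-day antidepressant washout. Each received a single IV infusion over 3–15 min of normal saline or 1, 5, 10 or 30 mg/kg test compound. Subjects stayed ≥24 h in unit, with continuous ECG and pulse oximetry to 4 h, then follow-up visits.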
# [2] = Phase I safety and pharmacokinetics study in normal human volunteers; type: in vivo; conditions: for t1/2 initial / AUC(0-inf) / Cmax / clearance: plasma; for t1/2 initial: normal human volunteers, Mean ± SEM, n = 4; for Vd / AUC(0-inf) / Cmax / clearance: human, iv; for Vd: in vivo
# Procedure, shortened: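 Normal volunteers received a single IV dose via the antecubital vein, over a dose range of 0.5–25 mg/kg. Plasma Cmax and AUC were determined, with n = 4 subjects per dose, reported as Mean ± SEM.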
# [3] = Ames mutagenesis assay
# [4] = tested on: mouse lymphoma; assay: Mouse lymphoma assay; type: cell-based
# [5] = Plasma pharmacokinetics in rats; type: in vivo, rat
# [6] = Plasma pharmacokinetics in dogs; type: in vivo, dog
# [7] = biological target: hERG channel (Homo sapiens, UniProt Q12809); assay: hERG assay; type: cell-based; conditions: concentrations up to 5 mM
# [8] = tested on: rats; assay: Single-dose IV toxicology study in rats; type: in vivo, rat
# Procedure, shortened: (§1)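 Single IV doses up to 1000 mg/kg were given to rats and dogs. End-points were clinical observations, body weight, clinical chemistry, hematology, urinalysis, and gross and microscopic pathology.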
# [9] = tested on: male or female rats; assay: Behavioral safety; type: in vivo, rat
# [10] = Compatibility with human blood, serum and plasma in vitro; conditions: concentrations up to 3 mg/ml in vitro
# [11] = tested on: rats; assay: 90-day twice-weekly IV repeated-dose study in rats; type: in vivo, rat; conditions: up to 300 mg/kg (highest evaluated)
# [12] = tested on: dogs; assay: Single-dose IV toxicology study in dogs; type: in vivo, dog
# Procedure, shortened: as §1
# [13] = tested on: conscious rats; assay: Respiratory safety, plethysmography in conscious rats; type: in vivo, rat; conditions: single IV bolus dose up to 415 mg/kg, the highest dose evaluated
# [14] = tested on: rats; assay: Pentylenetetrazole convulsant activity; type: in vivo, rat; conditions: single dose 500 mg/kg IV, 60 min following pentylenetetrazole administration
# [15] = tested on: conscious instrumented dogs; assay: Cardiovascular safety in conscious instrumented dogs; type: in vivo, dog; conditions: single IV bolus doses up to 500 mg/kg
# [16] = tested on: dog-isolated Purkinje fibers; assay: Electrophysiology in dog-isolated Purkinje fibers; type: cell-based; conditions: concentrations up to 1 mM, the highest evaluated
# [17] = tested on: dogs; assay: 90-day twice-weekly IV repeated-dose study in dogs; type: in vivo, dog; conditions: up to 200 mg/kg (highest evaluated)
# [18] = tested on: mouse; assay: Mouse micronucleus assay; conditions: in vivo
# [19] = twice-weekly dosing for 3 months
# Chain of hERG channel (Q12809 whole entry): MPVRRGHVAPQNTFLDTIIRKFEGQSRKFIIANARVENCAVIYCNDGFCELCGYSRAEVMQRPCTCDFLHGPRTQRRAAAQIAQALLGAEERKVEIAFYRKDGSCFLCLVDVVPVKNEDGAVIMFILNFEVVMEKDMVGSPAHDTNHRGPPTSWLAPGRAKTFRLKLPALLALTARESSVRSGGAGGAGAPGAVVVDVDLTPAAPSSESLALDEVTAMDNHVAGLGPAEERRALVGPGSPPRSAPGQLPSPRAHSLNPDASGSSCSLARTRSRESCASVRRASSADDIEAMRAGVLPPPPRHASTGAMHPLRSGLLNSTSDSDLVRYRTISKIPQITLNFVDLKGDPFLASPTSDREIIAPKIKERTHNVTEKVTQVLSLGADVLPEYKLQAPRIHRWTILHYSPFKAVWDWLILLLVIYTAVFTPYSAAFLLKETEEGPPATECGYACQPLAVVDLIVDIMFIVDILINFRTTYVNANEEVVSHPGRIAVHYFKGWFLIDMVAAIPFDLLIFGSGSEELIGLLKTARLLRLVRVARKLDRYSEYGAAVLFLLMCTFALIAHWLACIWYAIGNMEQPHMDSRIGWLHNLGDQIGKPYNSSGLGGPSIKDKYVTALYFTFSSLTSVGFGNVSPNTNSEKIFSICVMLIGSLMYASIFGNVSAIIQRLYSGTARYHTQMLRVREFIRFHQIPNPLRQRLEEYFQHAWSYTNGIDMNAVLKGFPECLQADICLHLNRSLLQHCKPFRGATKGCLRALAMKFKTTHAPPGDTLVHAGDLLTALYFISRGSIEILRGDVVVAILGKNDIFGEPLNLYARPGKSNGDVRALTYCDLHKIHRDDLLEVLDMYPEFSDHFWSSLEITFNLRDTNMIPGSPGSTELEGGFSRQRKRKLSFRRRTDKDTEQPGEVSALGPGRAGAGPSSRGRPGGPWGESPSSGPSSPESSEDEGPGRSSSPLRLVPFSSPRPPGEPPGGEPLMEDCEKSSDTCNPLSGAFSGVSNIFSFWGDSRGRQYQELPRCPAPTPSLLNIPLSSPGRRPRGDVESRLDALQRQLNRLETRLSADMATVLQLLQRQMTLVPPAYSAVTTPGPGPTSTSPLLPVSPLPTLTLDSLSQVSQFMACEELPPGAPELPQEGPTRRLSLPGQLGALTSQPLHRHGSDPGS
compound,measurement,setting,value
C[C@@H](O)[C@H](N)C(=O)N1CCC[C@H]1C(=O)N1CCC[C@H]1C(=O)N[C@H](C(N)=O)[C@@H](C)O [GLYX-13] (H-TPPT-NH2),suicidality (Columbia-Suicide Severity Rating Scale),[1]; 14- or 28-day course of observation following dosing,did not cause any increase in suicidality
same,BPRS+ score (psychotomimetic effects),[1]; any time following dosing,did not increase BPRS+ score
same,treatment-related serious adverse events,"[1]; single IV dose 1, 5, 10 or 30 mg/kg",No treatment-related serious adverse events
same,t1/2 initial,[2]; 1 mg/kg IV,4.7 ± 0.5 min
same,t1/2 initial,[2]; 5 mg/kg IV,7.4 ± 0.9 min
same,t1/2 initial,[2]; 10 mg/kg IV,9.0 ± 0.6 min
same,t1/2 initial,[2]; 20 mg/kg IV,14.0 ± 2.1 min
same,increase of Cmax with dose,[2]; dose range 0.5 – 10 mg/kg IV,supralinearly
same,increase of AUC with dose,[2]; dose range 0.5 – 25 mg/kg IV,supralinearly
same,increase of Cmax with dose,[2]; dose range 10–25 mg/kg IV,linearly
same,Vd,[2]; 1 mg/kg,0.17 ± 0.03 L/kg
same,Vd,[2]; 5 mg/kg,0.31 ± 0.14 L/kg
same,Vd,[2]; 10 mg/kg,0.12 ± 0.01 L/kg
same,Vd,[2]; 20 mg/kg,0.1 ± 0.03 L/kg
same,AUC(0-inf),[2]; 1 mg/kg,533 ng·h/mL
same,Cmax,[2]; 1 mg/kg,5.2 ± 0.9 µg/mL
same,clearance,[2]; 1 mg/kg,33.7 mL/min/kg
same,AUC(0-inf),[2]; 5 mg/kg,4800 ng·h/mL
same,Cmax,[2]; 5 mg/kg,26 ± 11 µg/mL
same,clearance,[2]; 5 mg/kg,34.8 mL/min/kg
same,AUC(0-inf),[2]; 10 mg/kg,19400 ng·h/mL
same,Cmax,[2]; 10 mg/kg,100 ± 21 µg/mL
same,clearance,[2]; 10 mg/kg,9 mL/min/kg
same,AUC(0-inf),[2]; 20 mg/kg,67200 ng·h/mL
same,Cmax,[2]; 20 mg/kg,182 ± 56 µg/mL
same,clearance,[2]; 20 mg/kg,5 mL/min/kg
same,Ames mutagenesis,[3],inactive
same,mouse lymphoma assay,[4],inactive
same,plasma half-life,[5]; 30 – 300 mg/kg IV,2 to 3 min
same,half-life after repeated dosing,[5]; [19],retained its short half-life
same,plasma half-life,[6]; 20 – 200 mg/kg IV,5 to 8 min
same,half-life after repeated dosing,[6]; [19],retained its short half-life
same,current through the hERG channel,[7],did not affect current through the hERG channel
same,"tolerability, single doses",[8]; doses up to 500 mg/kg IV,well tolerated
same,"toxicology findings, single dose",[8]; doses up to 1000 mg/kg IV,"No observational, body weight, clinical chemistry, hematology, urinalysis, or gross or microscopic pathological signals were observed"
same,hyperlocomotion (signal for psychotomimetic effects),[9]; any dose evaluated,did not induce hyperlocomotion
same,adverse behavioral responses,"[9]; single doses up to 500 mg/kg IV, the highest dose evaluated, male or female rats",No adverse behavioral responses
same,motor coordination,"[9]; up to 500 mg/kg IV, male or female rats",did not affect motor coordination
same,"compatibility with human blood, serum, and plasma",[10],completely compatible
same,"tolerability, repeated dose",[11],well tolerated
same,"tolerability, single doses",[12]; doses up to 500 mg/kg IV,well tolerated
same,"toxicology findings, single dose",[12]; doses up to 1000 mg/kg IV,"No observational, body weight, clinical chemistry, hematology, urinalysis, or gross or microscopic pathological signals were observed"
same,respiratory parameters,[13],nor did GLYX-13 affect any respiratory parameter
same,convulsant activity,[14],did not affect convulsant activity
same,"heart rate, blood pressure, ECG parameters",[15],"nor did GLYX-13 administered at single IV bolus doses up to 500 mg/kg affect heart rate, blood pressure, or any ECG parameter"
same,electrophysiological parameters in Purkinje fibers,[16],did not significantly alter any of the electrophysiological parameters
same,"tolerability, repeated dose",[17],well tolerated
same,mouse micronucleus assay,[18],inactive

# Reference: publication PMC4721220 (Expert opinion on investigational drugs, 2013)
